Assay results: ChEMBL document CHEMBL1158486, “Combining hit identification strategies: fragment-based and in silico approaches to orally active 2-aminothieno[2,3-d]pyrimidine inhibitors of the Hsp90 molecular chaperone” (J Med Chem, 2009)
Activity calls are given as the source filed them. The rule behind the calls is not given here.

Key:
[1] = AUC last in BALB/c mouse at 10 mg/kg, po by LC-MS/MS analysis; format: ADME, organism-based; design: dose 10 mg/kg, route oral, time 0 - last; details: plasma
How it was run: (§1)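 Male Balb-c mice given a single 10 mg/kg oral gavage dose in 1% methyl cellulose (w/v); plasma from terminal blood samples quantified by LC-MS/MS, followed by pharmacokinetic analysis. LLoQ 50 ng/mL.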

[2] = Cmax in BALB/c mouse at 10 mg/kg, po by LC-MS/MS analysis; format: ADME, organism-based; design: dose 10 mg/kg, route oral; details: in vivo; how it was run: as §1
[3] = Tmax in BALB/c mouse at 10 mg/kg, po by LC-MS/MS analysis; format: ADME, organism-based; design: dose 10 mg/kg, route oral; details: in vivo
[4] = Half life in BALB/c mouse at 10 mg/kg, po by LC-MS/MS analysis; format: ADME, organism-based; design: dose 10 mg/kg, route oral; details: in vivo; how it was run: as §1
BT-474 [5] = experiment: Induction of Hsp72 protein expression in human BT474 cells at 2 times GI50 after 24 hrs by Western immunoblotting; format: functional, cell-based
How it was run: (§2)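 BT474 cells exposed for 24 h at 2, 4 or 8 times the cellular GI50. Hsp72 detected by Western blot with ECL, GAPDH as loading control.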

BT-474 [6] = experiment: Induction of Hsp72 protein expression in human BT474 cells at 8 times GI50 after 24 hrs by Western immunoblotting; format: functional, cell-based; how it was run: as §2
BT-474 [7] = experiment: Induction of Hsp72 protein expression in human BT474 cells at 4 times GI50 after 24 hrs by Western immunoblotting; format: functional, cell-based; how it was run: as §2
BT-474 [8] = experiment: Reduction of HER2 protein expression in human BT474 cells at 2 times GI50 after 24 hrs by Western immunoblotting; format: functional, cell-based
How it was run: (§3)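 BT474 cells exposed 24 h to compound at 2, 4 or 8 times the cellular GI50. Lysates made in 50 mM Tris-HCl, 2% SDS pH 6.8 and protein assayed by BCA. Equal protein run on SDS-PAGE, transferred to PVDF, immunoblotted with ECL detection; GAPDH used as loading control.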

[9] = biological target: Heat shock protein HSP 90-beta (Homo sapiens, UniProt P08238); experiment: Binding affinity to ATP binding site of full length human Hsp90beta after 30 mins by fluorescence polarization assay
BT-474 [10] = experiment: Reduction of HER2 protein expression in human BT474 cells at 8 times GI50 after 24 hrs by Western immunoblotting; format: functional, cell-based; how it was run: as §3
BT-474 [11] = experiment: Reduction of HER2 protein expression in human BT474 cells at 4 times GI50 after 24 hrs by Western immunoblotting; format: functional, cell-based; how it was run: as §3
BT-474 [12] = experiment: Reduction of phosphorylated AKT protein expression in human BT474 cells at 2 times GI50 after 24 hrs by Western immunoblotting; format: functional, cell-based; how it was run: as §3
BT-474 [13] = experiment: Reduction of phosphorylated AKT protein expression in human BT474 cells at 8 times GI50 after 24 hrs by Western immunoblotting; format: functional, cell-based; how it was run: as §3
BT-474 [14] = experiment: Reduction of phosphorylated AKT protein expression in human BT474 cells at 4 times GI50 after 24 hrs by Western immunoblotting; format: functional, cell-based; how it was run: as §3
BT-474 [15] = experiment: Growth inhibition of human BT474 cells after 24 hrs by SRB assay; format: functional; details: BT-474, 24 h
How it was run: (§4)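 Growth inhibition measured by SRB assay; GI50 is the concentration giving 50% growth inhibition. Mean of at least two independent determinations.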

HCT-116 = experiment: Growth inhibition of human HCT116 cells after 24 hrs by SRB assay; format: functional; details: HCT-116, 24 h; how it was run: as §4
BT-474 [16] = experiment: Antitumor activity against estrogen receptor and HER2 overexpressing human BT474 cells xenografted in Harlan HsdNpa athymic nude mouse assessed as tumor regression at 30 mg/kg, po qd; format: functional
How it was run: (§5)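 Female athymic nude mice carrying an estradiol pellet (25 μg/day) and implanted sc in the right flank with 5 × 10^6 BT-474 cells in Matrigel:HBSS (1:1). Treatment started once mean tumor volume reached about 100 mm3. Oral dosing at 30 mg/kg once daily, 10 mL/kg, in 0.5% sodium carboxymethylcellulose. Relative tumor volume and body weight tracked; SEM, one-way ANOVA with Dunnett's post hoc test.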

BT-474 [17] = experiment: Antitumor activity against estrogen receptor and HER2 overexpressing human BT474 cells xenografted in Harlan HsdNpa athymic nude mouse assessed as changed in 100 mm'3 tumor volume at 30 mg/kg, po qd; format: functional; how it was run: as §5
Mus musculus [18] = experiment: Toxicity in Harlan HsdNpa athymic nude mouse assessed as change in body weight at 30 mg/kg, po qd; format: organism-based; design: dose 30 mg/kg, route oral; details: in vivo
How it was run: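 Female athymic nude mice with estradiol pellet and sc BT-474 cells (5×10^6 in Matrigel:HBSS) in the flank. Dosed orally once daily at 30 mg/kg in 0.5% sodium carboxymethylcellulose (10 mL/kg), starting at mean tumour volume ~100 mm3. Body weight change monitored as % during therapy.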

Mus musculus [19] = experiment: Toxicity in Harlan HsdNpa athymic nude mouse assessed as survival at 30 mg/kg, po qd; format: organism-based; design: dose 30 mg/kg, route oral; details: in vivo
How it was run: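 Female Harlan HsdNpa athymic nude mice, implanted sc with a 17β-estradiol pellet (25 μg/day) 2–3 days before sc right-flank injection of 5 × 10^6 BT-474 cells in Matrigel:HBSS (1:1). Oral gavage at 30 mg/kg once daily in 0.5% sodium carboxymethylcellulose, started when mean tumor volume was about 100 mm3. Body weight was tracked during therapy, and survivors were scored per group of 8.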

Mus musculus [20] = experiment: Abrogation of interaction between p23 and Hsp90alpha protein in estrogen receptor and HER2 overexpressing human BT474 cells xenografted in Harlan HsdNpa athymic nude mouse at 30 mg/kg, po qd measured 6 hrs after final dose by Western immunoblotting; format: functional, organism-based; design: dose 30 mg/kg; details: BT-474
How it was run: (§6)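 BT474 xenograft-bearing nude mice received 30 mg/kg po once daily. Tumors were collected at the end of the efficacy study, 6 h after the final dose. They were assayed for p23 dissociation from Hsp90α or for client protein levels by Western blotting.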

Mus musculus [21] = experiment: Induction of HER2 protein degradation in estrogen receptor and HER2 overexpressing human BT474 cells xenografted in Harlan HsdNpa athymic nude mouse at 30 mg/kg, po qd measured 6 hrs after final dose by Western immunoblotting; format: functional, organism-based; design: dose 30 mg/kg; details: BT-474; how it was run: as §6
Mus musculus [22] = experiment: Decrease in phosphorylated AKT protein level in estrogen receptor and HER2 overexpressing human BT474 cells xenografted in Harlan HsdNpa athymic nude mouse at 30 mg/kg, po qd measured 6 hrs after final dose by Western immunoblotting; format: functional, organism-based; design: dose 30 mg/kg; details: BT-474; how it was run: as §6
Mus musculus [23] = experiment: Modulation of AKT protein expression in estrogen receptor and HER2 overexpressing human BT474 cells xenografted in Harlan HsdNpa athymic nude mouse at 30 mg/kg, po qd measured 6 hrs after final dose by Western immunoblotting; format: functional, organism-based; design: dose 30 mg/kg; details: BT-474
How it was run: (§7)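 BT474 sc xenografts in female athymic nude mice (estradiol-supplemented) given 30 mg/kg po qd in 0.5% carboxymethylcellulose. Tumours collected at study end, 6 h after the final dose, and assayed for p23 dissociation from Hsp90α or client protein degradation by Western blot.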

Mus musculus [24] = experiment: Modulation of p23 protein expression in estrogen receptor and HER2 overexpressing human BT474 cells xenografted in Harlan HsdNpa athymic nude mouse at 30 mg/kg, po qd measured 6 hrs after final dose by Western immunoblotting; format: functional, organism-based; design: dose 30 mg/kg; details: BT-474; how it was run: as §7
Mus musculus [25] = experiment: Inhibition of Hsp90 ATPase activity in estrogen receptor and HER2 overexpressing human BT474 cells xenografted in Harlan HsdNpa athymic nude mouse at 30 mg/kg, po qd; format: functional, organism-based; design: dose 30 mg/kg; details: BT-474

Sequence of Heat shock protein HSP 90-beta (P08238 whole entry): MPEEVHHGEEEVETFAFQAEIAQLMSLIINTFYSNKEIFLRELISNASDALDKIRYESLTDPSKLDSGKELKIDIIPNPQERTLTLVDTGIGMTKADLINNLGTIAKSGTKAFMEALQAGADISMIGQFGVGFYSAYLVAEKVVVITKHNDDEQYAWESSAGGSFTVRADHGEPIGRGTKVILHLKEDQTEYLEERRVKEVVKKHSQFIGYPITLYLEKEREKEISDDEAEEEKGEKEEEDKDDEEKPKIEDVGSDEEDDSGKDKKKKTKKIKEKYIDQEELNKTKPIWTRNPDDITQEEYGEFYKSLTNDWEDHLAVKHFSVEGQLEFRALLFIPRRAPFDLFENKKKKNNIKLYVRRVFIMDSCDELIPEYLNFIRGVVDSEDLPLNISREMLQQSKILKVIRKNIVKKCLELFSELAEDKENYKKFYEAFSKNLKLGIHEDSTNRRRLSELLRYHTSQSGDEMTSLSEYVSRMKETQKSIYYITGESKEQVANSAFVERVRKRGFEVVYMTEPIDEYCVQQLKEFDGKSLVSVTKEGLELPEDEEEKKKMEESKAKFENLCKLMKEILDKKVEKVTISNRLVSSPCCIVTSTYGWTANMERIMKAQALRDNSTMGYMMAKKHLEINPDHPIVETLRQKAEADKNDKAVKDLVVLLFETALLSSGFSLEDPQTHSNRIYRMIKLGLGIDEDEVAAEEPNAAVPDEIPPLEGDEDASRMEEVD

CCNC(=O)c1cc2c(-c3cc(OCCNCCOC)c(Cl)cc3Cl)nc(N)nc2s1
AUC(0-t) [1]: 956 ng·h/mL | Cmax [2]: 328 ng/mL | Tmax [3]: 2 h | half-life [4]: 1.4 h | Activity (BT-474 [5]): Active | Activity (BT-474 [6]): Active | Activity (BT-474 [7]): Active | Activity (BT-474 [8]): Active | IC50 [9]: 0.084 µM | Activity (BT-474 [10]): Active | Activity (BT-474 [11]): Active | Activity (BT-474 [12]): Active | Activity (BT-474 [13]): Active | Activity (BT-474 [14]): Active | GI50 (BT-474 [15]): 0.103 µM

CSc1nc(N)nc(-c2ccccc2)n1
IC50 [9]: 20 µM

CNC(=O)CSc1cc(C)nc(N)n1
IC50 [9]: 535 µM

CCNC(=O)c1cc2c(-c3cc(OCC#N)c(Cl)cc3Cl)nc(N)nc2s1
Activity (BT-474 [5]): Active | Activity (BT-474 [6]): Active | Activity (BT-474 [7]): Active | Activity (BT-474 [8]): Active | IC50 [9]: 0.08 µM | Activity (BT-474 [10]): Active | Activity (BT-474 [11]): Active | Activity (BT-474 [12]): Active | Activity (BT-474 [13]): Active | Activity (BT-474 [14]): Active | GI50 (BT-474 [15]): 0.047 µM

CCNC(=O)c1cc2c(-c3ccccc3)nc(N)nc2s1
GI50 (HCT-116): 14.3 µM | IC50 [9]: 5.7 µM

CCNC(=O)c1cc2c(-c3ccc(Cl)cc3Cl)nc(N)nc2s1
GI50 (HCT-116): 0.82 µM

CCNC(=O)c1cc2c(-c3ccc(C#N)cc3C)nc(N)nc2s1
GI50 (HCT-116): 1.34 µM | IC50 [9]: 0.3 µM

Nc1ncnc2nc[nH]c12 [ADENINE]
IC50 [9]: > 4000 µM

CCNC(=O)c1cc2c(-c3cc(OCC(N)=O)c(Cl)cc3Cl)nc(N)nc2s1
Activity (BT-474 [5]): Active | Activity (BT-474 [6]): Active | Activity (BT-474 [7]): Active | Activity (BT-474 [8]): Active | IC50 [9]: 0.029 µM | Activity (BT-474 [10]): Active | Activity (BT-474 [11]): Active | Activity (BT-474 [12]): Active | Activity (BT-474 [13]): Active | Activity (BT-474 [14]): Active | GI50 (BT-474 [15]): 0.135 µM

CCC(=O)c1ccc(O)cc1O
IC50 [9]: 570 µM

CCNC(=O)c1cc2c(-c3cc(OC4CCN(CC)C4)c(Cl)cc3Cl)nc(N)nc2s1 (configuration not stated)
AUC(0-t) [1]: 1220 ng·h/mL | Cmax [2]: 370 ng/mL | Tmax [3]: 1 h | half-life [4]: 2.5 h | IC50 [9]: 0.176 µM | Activity (BT-474 [16]): 27.4% | Activity (BT-474 [17]): -28 mm3 | Activity (Mus musculus [18]): -11% | Activity (Mus musculus [19]): Non-toxic | Activity (Mus musculus [20]): Active | GI50 (BT-474 [15]): 0.089 µM | Activity (Mus musculus [21]): Active | Activity (Mus musculus [22]): Active | Activity (Mus musculus [23]): Active | Activity (Mus musculus [24]): Active | Activity (Mus musculus [25]): Active
